The text below walks through data of ChEMBL document CHEMBL4052594, “Discovery of Pyrrolidine-Containing GPR40 Agonists: Stereochemistry Effects a Change in Binding Mode” (J Med Chem, 2017).

Structures are written as SMILES. Activity calls are given as the source filed them. The rule behind the calls is not given here.

In data set [1] the target is T1, Free fatty acid receptor 1 (Mus musculus, UniProt Q76JU9). The experiment in a line: Agonist activity at mouse GPR40 expressed in CHO-A12 cells assessed as increase in intracellular calcium flux measured for 100 secs by FLIPR assay. It counts as functional, cell-based.
T1 sequence (Q76JU9 whole entry): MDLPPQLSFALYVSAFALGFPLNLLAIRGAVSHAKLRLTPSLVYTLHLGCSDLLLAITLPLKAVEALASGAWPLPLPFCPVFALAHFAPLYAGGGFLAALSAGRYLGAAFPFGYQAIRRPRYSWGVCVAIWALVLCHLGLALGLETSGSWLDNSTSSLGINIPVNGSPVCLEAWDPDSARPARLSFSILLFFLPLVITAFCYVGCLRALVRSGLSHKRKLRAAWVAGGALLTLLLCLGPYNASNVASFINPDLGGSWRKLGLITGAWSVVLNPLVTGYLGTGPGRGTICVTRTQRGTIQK
In data set [2] the target is Free fatty acid receptor 1 (Mus musculus) (UniProt Q76JU9). Kind of data set: Intrinsic activity at mouse GPR40 expressed in CHO-A12 cells assessed as increase in intracellular calcium flux at 8.3 uM measured for 100 secs by FLIPR assay […]. Type of data set: functional, cell-based.
Sequence of Free fatty acid receptor 1 (Mus musculus) (Q76JU9 whole entry): as above
The target in data set [3] is T2, Free fatty acid receptor 1 (Homo sapiens, UniProt O14842). The experiment in a line: Binding affinity to human GPR40 expressed in HEK293 cell membranes after 1 hr by radioligand displacement based scintillation counting method. In outline: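 Binding of human GPR40 measured as Ki against a radioligand. Mean of at least two runs. Displacement of the label appears as a negative slope and potentiation as a positive one.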
T2 sequence (O14842 whole entry): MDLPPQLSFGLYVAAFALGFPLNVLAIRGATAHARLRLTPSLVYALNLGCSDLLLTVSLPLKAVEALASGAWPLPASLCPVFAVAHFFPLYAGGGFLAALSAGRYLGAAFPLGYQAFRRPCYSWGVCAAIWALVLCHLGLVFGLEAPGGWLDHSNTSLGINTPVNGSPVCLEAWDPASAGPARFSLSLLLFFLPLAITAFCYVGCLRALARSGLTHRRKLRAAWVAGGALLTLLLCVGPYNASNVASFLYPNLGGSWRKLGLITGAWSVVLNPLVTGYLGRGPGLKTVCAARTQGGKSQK

Data set [4] concerns the target T3, Peroxisome proliferator-activated receptor gamma (Homo sapiens, UniProt P37231).
T3 sequence (P37231 whole entry): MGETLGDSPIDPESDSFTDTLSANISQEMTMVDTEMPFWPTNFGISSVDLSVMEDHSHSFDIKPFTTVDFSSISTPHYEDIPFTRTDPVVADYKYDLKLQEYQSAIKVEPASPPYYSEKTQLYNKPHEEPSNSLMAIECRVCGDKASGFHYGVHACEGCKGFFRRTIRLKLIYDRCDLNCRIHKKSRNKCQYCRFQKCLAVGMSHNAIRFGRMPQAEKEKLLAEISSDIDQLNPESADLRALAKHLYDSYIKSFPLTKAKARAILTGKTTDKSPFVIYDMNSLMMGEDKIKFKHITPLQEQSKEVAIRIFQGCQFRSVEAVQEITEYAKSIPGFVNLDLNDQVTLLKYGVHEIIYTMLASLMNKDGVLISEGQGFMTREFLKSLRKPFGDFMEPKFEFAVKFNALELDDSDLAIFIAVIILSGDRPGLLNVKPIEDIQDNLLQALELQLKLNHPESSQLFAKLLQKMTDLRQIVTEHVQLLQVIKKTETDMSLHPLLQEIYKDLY
Kind of data set: Transactivation of human Gal4 fused PPARgamma-LBD expressed in HEK293 cells after 18 hrs by luciferase reporter gene assay. It counts as cell-based. A digest of the protocol:
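Gal4 gene reporter transactivation assay for PPARγ; EC50 and Ymax reported.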

Data set [5] concerns the target T4, PPARgamma (Homo sapiens, UniProt P37231).
T4 sequence (P37231 whole entry): T3 sequence (P37231 whole entry)
Kind of data set: Transactivation of human Gal4 fused PPARgamma-LBD expressed in HEK293 cells at 4.8 uM after 18 hrs by luciferase reporter gene assay relative to […]. It counts as cell-based. Particulars: HEK293 cells expressing Gal4-fused human PPARgamma-LBD.

In data set [6] the target is T2, Free fatty acid receptor 1. Kind of data set: Agonist activity at human GPR40 expressed in CHO-A12 cells assessed as increase in intracellular calcium flux measured for 100 secs by FLIPR assay. Type of data set: functional, cell-based.
The target of data set [7] is Free fatty acid receptor 1 (Mus musculus) (UniProt Q76JU9). The experiment in a line: Agonist activity at mouse GPR40 inducibly expressed in HEK293 cells assessed as increase in intracellular calcium flux measured for 100 secs by FLIPR assay. Type of data set: functional, cell-based.
In data set [8] the target is T2, Free fatty acid receptor 1. The experiment in a line: Agonist activity at human GPR40 inducibly expressed in HEK293 cells assessed as increase in intracellular calcium flux measured for 100 secs by FLIPR assay. It counts as functional, cell-based.
Data set [9] concerns the target T5, Nuclear receptor subfamily 1 group I member 2 (Homo sapiens, UniProt O75469).
T5 sequence (O75469 whole entry): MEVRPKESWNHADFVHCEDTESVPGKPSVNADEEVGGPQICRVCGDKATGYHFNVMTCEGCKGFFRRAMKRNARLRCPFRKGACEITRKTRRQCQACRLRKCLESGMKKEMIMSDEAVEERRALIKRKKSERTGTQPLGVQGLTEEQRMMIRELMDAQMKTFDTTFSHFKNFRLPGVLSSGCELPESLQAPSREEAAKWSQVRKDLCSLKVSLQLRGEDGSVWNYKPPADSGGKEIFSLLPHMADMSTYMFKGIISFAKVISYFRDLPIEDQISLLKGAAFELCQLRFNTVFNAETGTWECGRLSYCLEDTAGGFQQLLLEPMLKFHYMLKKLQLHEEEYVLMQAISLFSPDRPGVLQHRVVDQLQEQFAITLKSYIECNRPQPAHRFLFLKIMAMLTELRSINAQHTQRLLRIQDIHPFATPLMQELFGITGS
Kind of data set: Antagonist activity at PXR (unknown origin). It counts as ADME.

Data set [10] in a line: Antagonist activity at sodium channel (unknown origin). The settings on record: human.
The target of data set [11] is T2, Free fatty acid receptor 1. The experiment in a line: Agonist activity at human GPR40 transfected in HEK293 cells assessed as induction of cAMP accumulation incubated for 30 to 45 mins by HTRF assay. Type of data set: functional, cell-based.
Data set [12] addresses T2, Free fatty acid receptor 1. The experiment in a line: Partial agonist activity at human GPR40 inducibly expressed in HEK293 cells assessed as increase in intracellular calcium flux measured for 100 secs by FLIPR assay. It counts as functional, cell-based.
Data set [13] has as its target T2, Free fatty acid receptor 1. Kind of data set: Intrinsic activity at human GPR40 transfected in HEK293 cells assessed as induction of cAMP accumulation at 16.7 uM incubated for 30 to 45 mins by HTRF assay relative to […]. Type of data set: functional, cell-based.
The subject of data set [14] is Mus musculus. The experiment in a line: Antidiabetic activity in C57BL/6J mouse assessed as reduction of plasma glucose excursion at 10 to 100 mg/kg, po pretreated for 1 hr followed by glucose challenge measured up to 120 mins by iGTT. It counts as functional, organism-based.
Data set [15] in a line: Cmax in C57BL/6J mouse at 10 mg/kg, po. It counts as ADME, organism-based. Set-up: dose 10 mg/kg, route oral. The settings on record: in vivo.
The target in data set [16] is Free fatty acid receptor 1 (Mus musculus) (UniProt Q76JU9). The experiment in a line: (§1) Agonist activity at GPR40 in mouse STC1 cells assessed as induction of GLP-1 secretion measured after 1 hr by HTRF assay. It counts as cell-based.
The nature of data set [17]: AUC (0 to 4 hrs) in C57BL/6J mouse at 10 mg/kg, po. Type of data set: ADME, organism-based. More on the design: time < 4 hr, dose 10 mg/kg, route oral. Particulars: in vivo.
Data set [18] relates to Mus musculus. The experiment in a line: Antidiabetic activity in C57BL/6J mouse assessed as change in plasma glucose AUC (0 to 120 mins) at 1 mg/kg, po administered 1 hr prior to glucose challenge by oral glucose tolerance test. Type of data set: functional. A digest of the protocol:
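C57BL/6J mice dosed orally at 0.3 or 1 mg/kg 1 h before an oral glucose bolus. Plasma glucose sampled at -60, -20, 0, 20, 40, 60 and 120 min; glucose AUC0-120 expressed relative to vehicle.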

The target in data set [19] is T2, Free fatty acid receptor 1. Kind of data set: Potentiation of DHA-induced agonist activity at human GPR40 inducibly expressed in HEK293 cells assessed as increase in intracellular calcium flux at 10 nM measured for 100 secs by FLIPR assay. It counts as functional, cell-based. In outline:
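Ca2+ FLIPR concentration-response to DHA in inducible hGPR40 cells, alone or with fixed added test compound (3 nM or 10 nM); curve shift assessed.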

Data set [20] addresses T1, Free fatty acid receptor 1. The data set is described as §1. Type of data set: cell-based.
In data set [21] the target is T2, Free fatty acid receptor 1. The experiment in a line: Potentiation of DHA-induced agonist activity at human GPR40 inducibly expressed in HEK293 cells assessed as increase in intracellular calcium flux at agonism EC50 measured for 100 secs by FLIPR assay. Type of data set: functional, cell-based.

As to `Cc1ccccc1Oc1ccc(N2CCC[C@H]2CC(=O)O)cc1`, the EC50 stood at 5600 nM in [1], 32000 nM in data set [4] and 74 nM in data set [6]. Also, in data set [2], the Intrinsic activity was 69%. In [3], this molecule returned a Ki of 4400 nM. The molecule also displayed an Emax at 18 h, 4.8 µM in data set [5] of 27%.
With `COc1ccc(F)c(-c2ccc(Cc3ccc(N4CC(C(F)(F)F)CC4CC(=O)O)cc3)c(C)c2)c1` (mixture of isomers), the result in data set [7] and in data set [8] was Active.
With `Cc1ccccc1COc1ccc(N2CCC[C@H]2CC(=O)O)cc1`, the “inhibition (INH)” value in data set [9] and in data set [10] was “Active” each time. Besides, the EC50 in data set [1] came to 3400 nM; in [6] it was 190 nM. Further, in data set [2], the Intrinsic activity was in the range of 41 to 73%.
On to `COc1ccc(F)c(-c2ccc(Cc3ccc(N4CCC[C@H]4CC(=O)O)cc3)c(C)c2)c1`, for which the EC50 was determined as 1900 nM in data set [1] and 220 nM in [6]. Further, in data set [2], the Intrinsic activity was determined as 160%. The Ki in data set [3] came out at 310 nM.
Consider `Cc1cc(OCc2ccccc2)ccc1Oc1ccc(N2C[C@@H](C(F)(F)F)C[C@H]2CC(=O)O)cc1`, for which the EC50 in data set [1] was 1500 nM; in data set [6], 120 nM. In addition, the Intrinsic activity in [2] was 34%. Moreover, the affinity in data set [3], expressed as Ki, was 10 nM.
Consider `Cc1ccccc1Oc1ccc(N2C[C@@H](C(F)(F)F)C[C@H]2CC(=O)O)cc1`, for which the half-maximal effective concentration (EC50) in data set [11] was greater than 20000 nM; in data set [1], 330 nM; in data set [6], 73 nM. In addition, the values for the Intrinsic activity in [2] and in data set [13] were 84% and 5%, respectively. In addition, in [12], the outcome was Active. The molecule also registered an inhibition constant Ki in data set [3] of 35 to 39 nM. In addition, the result in [14] and in [16] was inactive. Moreover, the Cmax in data set [15] was determined as 4.7 µM. In data set [17], this molecule displayed an AUC(0-t) at 4 h of 7 µM·h.
Turning to `Cc1cccc(Oc2ccc(N3C[C@@H](C(F)(F)F)C[C@H]3CC(=O)O)cc2)c1C`, the values for the 50% effective concentration (EC50) in data set [1] and in data set [6] were 500 nM and 110 nM, respectively. For the same molecule, the Intrinsic activity in data set [2] was 100%. The molecule further returned a Ki in data set [3] of 60 nM.
Regarding `Cc1ccccc1Cc1ccc(N2C[C@@H](C(F)(F)F)C[C@H]2CC(=O)O)cc1`, the EC50 in data set [1] was 710 nM; in data set [6] it was 67 nM. Besides, the Intrinsic activity in [2] came to 54%. Further, the Ki in data set [3] was determined as 73 nM.
With `O=C(O)C[C@@H]1CCCN1c1ccc(OCc2ccc(Cl)cc2Cl)cc1`, the “inhibition (INH)” value in data set [9] is “Active”. Moreover, the EC50 came to 4500 nM in data set [1], 17000 nM in [4] and 340 nM in data set [6]. In addition, the Intrinsic activity in data set [2] was 54 to 66%. Further, affinity in data set [3] was put at a Ki of 890 nM. The molecule further registered an Emax at 18 h, 4.8 µM in data set [5] of 54%. The molecule further came in with an INH in data set [10] of 4 µM.
Take `Cc1ccccc1Cc1ccc(N2C[C@@H](C)C[C@H]2CC(=O)O)cc1`: the EC50 in [1] came out at 1100 nM; in [6] it was 140 nM. Moreover, the Intrinsic activity in [2] turned out to be 43%. Also, in data set [3], affinity was put at a Ki of 360 nM.
Take `Cc1c(Cl)cccc1Oc1ccc(N2C[C@@H](C(F)(F)F)C[C@H]2CC(=O)O)cc1`: the EC50 in [1] worked out at 430 nM; in data set [6], 82 nM. Besides, in data set [2], the Intrinsic activity came to 50%. For the same molecule, the Ki in [3] was 13 nM.
For `Cc1ccccc1Cc1ccc(N2CC[C@H](C)[C@H]2CC(=O)O)cc1`, the EC50 in data set [1] is 1900 nM; in data set [6], 120 nM. In addition, in data set [2], the Intrinsic activity was found to be 27%. In addition, the inhibition constant (Ki) in [3] was determined as 310 nM.
For the molecule `Cc1ccccc1Cc1ccc(N2CCC[C@H]2CC(=O)O)cc1`, the figures for the concentration giving a half-maximal response (EC50) in data set [1] and in [6] were greater than 33000 nM and 150 nM, respectively. In data set [3], the Ki is 1300 nM. Also, in data set [4] (human, hek293, 18 h), the Activity result is listed as “Not Active”.
Turning to `COc1ccc(F)c(-c2ccc(Cc3ccc(N4C[C@@H](C(F)(F)F)C[C@H]4CC(=O)O)cc3)c(C)c2)c1`, the EC50 in data set [11] came out at 2400 nM; in data set [1], 2400 nM; in data set [6], 490 nM; in data set [20] it was 3200 nM. The Intrinsic activity was determined as 46% in [2] and 28% in data set [13]. In data set [3], this molecule registered a Ki of 45 nM. Besides, the outcome in data set [18], in data set [19] and in data set [21] was inactive.
